Screens from PubChem.
In the library only some 4.4% were active in any assay of this set; here they are far more common.
bovine MsrA act: bovine MsrA enzyme activators, primary screen, biochemical, absorbance, HTS; purified bovine MsrA, absorbance read-out; Methionine sulfoxide reductase A (Bos taurus); activation, % at 10.6 µM; hit rate 0.3% among 360,000; in the data active = activation above about 7.5%;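 note: 0% = vehicle and 100% = reference activator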
AHR act: AHR activators, primary screen, cell-based, luminescence, luciferase reporter, human; Aryl hydrocarbon receptor (Homo sapiens), P35869; AHR-responsive luciferase reporter cells; activation, % at 5 µM; hit rate 2.5% among 320,000; in the data active = activation above about 47%;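 note: 0% = vehicle wells and 100% = reference agonist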
HTR2A ag: mouse Htr2a agonists via beta-arrestin recruitment, primary screen, cell-based, luminescence; CHO-K1 mHTR2A beta-arrestin complementation; percent of 30 µM serotonin response; activation, % at 7.6 µM; hit rate 0.66% among 360,000; AID 624169, 2012;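 active = activation above a run cutoff, the mean activation of all tested compounds plus 3 SD, cut at about 14% in these data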;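 note: 0% = plate median of compound wells and 100% = 30 µM serotonin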
AI-2 QS modul: Vibrio harveyi AI-2 quorum sensing modulators, primary screen, JMH597 strain, luminescence/OD600 ratio; Vibrio harveyi JMH597 AI-2 luminescence/OD600 ratio, 9 h; active compounds read low; strain lacks LuxN and CqsS sensors; 0 = neutral-control median; activity change, % at 7.5 µM; hit rate 0.4% among 300,000; in the data active = activity change below about -75%, passing the limit was not always enough;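 note: luminescence divided by OD600 gain over 9 h not by final OD600 alone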
MsrA inh: bovine MsrA enzyme inhibitors, primary screen, biochemical, absorbance, HTS; Methionine sulfoxide reductase A (Bos taurus); purified bovine MsrA, absorbance read-out; inhibition, % at 15.5 µM; hit rate 0.75% among 360,000; in the data active = inhibition above about 4.5%;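 note: 0% = vehicle wells with enzyme and 100% = reference inhibitor wells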
Tb MetRS inh: T. brucei MetRS inhibitors, primary screen, biochemical, luminescence; methionyl-tRNA synthetase (Trypanosoma brucei brucei); purified T. brucei MetRS, ATP depletion, Kinase-Glo luminescence; inhibition, % at 11.9 µM; hit rate 0.4% among 360,000;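 active = inhibition above a per-plate cutoff of the control wells' mean inhibition plus 3 SD, cut at about 5.5% in these data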;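 note: 0% = DMSO wells median and 100% = median of wells with control inhibitor compound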
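Assay system: T. brucei methionyl-tRNA synthetase, purified | Medium: HEPES buffer with MgCl2, KCl, DTT, spermine, BSA, pyrophosphatase | Compound: 11.9 µM single point | Incubation: 15 min enzyme-compound preincubation, 2 h reaction, 10 min detection, 25 °C | Measured by: Kinase-Glo luciferase luminescence reporting remaining unconsumed ATP | Measure: % inhibition normalized to control-well medians | Replication: Singlicate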
MOR ag counter: OPRM1 agonists via beta-arrestin recruitment, confirmation, counter-screen for mouse HTR2A agonist project, cell-based, luminescence, single concentration. shares compounds with HTR2A ag. U2OS OPRM1 beta-arrestin PathHunter; DMSO 0%, DAMGO 9.3 µM 100%. activation, % at 9.3 µM. hit rate 5.3% among 2,300;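 active = mean activation above the mean of DMSO-only wells plus 3 SD, cut at about 0.5% in these data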
Target sequence (P35372 whole entry, looked up): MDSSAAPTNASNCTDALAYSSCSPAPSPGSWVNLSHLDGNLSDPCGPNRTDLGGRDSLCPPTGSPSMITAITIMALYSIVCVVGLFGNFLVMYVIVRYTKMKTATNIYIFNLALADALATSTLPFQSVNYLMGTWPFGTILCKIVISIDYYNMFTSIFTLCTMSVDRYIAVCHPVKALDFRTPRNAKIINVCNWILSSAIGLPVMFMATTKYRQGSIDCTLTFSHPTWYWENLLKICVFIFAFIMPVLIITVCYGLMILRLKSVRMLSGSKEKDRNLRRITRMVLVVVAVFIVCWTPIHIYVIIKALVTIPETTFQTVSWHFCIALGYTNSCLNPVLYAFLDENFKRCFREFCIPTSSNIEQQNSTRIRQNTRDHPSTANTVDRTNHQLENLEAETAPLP
HTR2A ag conf: mouse HTR2A agonists, beta-arrestin recruitment, confirmation, cell-based, luminescence, CHO-K1 PathHunter, triplicate. DMSO 0%, 30 µM serotonin 100%. activation, % at 7.6 µM. hit rate 19% among 2,300. shares compounds with HTR2A ag. AID 624381, 2012;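 active = mean activation across triplicates above the hit threshold derived in the original primary screen, cut at about 15% in these data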
* marks the source's active call; other numbers are inactive results; / = not tested or not shown.

SMILES	bovine MsrA act	AHR act	HTR2A ag	AI-2 QS modul	MsrA inh	Tb MetRS inh	MOR ag counter	HTR2A ag conf
COC(=O)[C@@]1(Cc2ccc(F)cc2)[C@H]2c3cc(C(=O)N(C)C)n(CCc4c[nH]c5ccc(O)cc45)c3C[C@H]2CN1C(=O)c1ccccc1	-2	/	26*	/	0	-1	0	11
Cc1cc(NC(=O)CSc2nnc(-c3ccc(S(=O)(=O)N4CCCC4)cc3)n2C)no1	-3	1	18*	37	-1	0	-1	-5
O=S(=O)(Nc1ccc2oc(-c3ccccc3)nc2c1)c1ccccc1	-7	-14	15*	23	2	0	0	4
OC(COc1ccc(OCC(O)CN2CCCCC2)cc1)CN1CCCCC1 (centres undefined)	-6	2	17*	17	0	-1	-1	-4
CN(C)C(=O)c1cccc(-c2cnc3cccnn23)c1	-3	/	2	/	-1	0	/	/
Brc1cccc(CN2CCN(c3ncccn3)CC2)c1	-3	/	33*	28	0	-1	0	84*
CCNc1nc(NCC)nc(N(C#N)C(C)C)n1	-2	2	20*	20	-1	1	-1	-3
Oc1c(Br)cc(Br)c2cccnc12	1	/	-2	/	0	0	/	/
N#CC(C#N)=C1C=CC=CN1/C(=C\c1ccco1)C(=O)c1ccc(-c2ccccc2)cc1	-3	10	0	/	2	0	/	/
O=C(COc1ccccc1Cl)N1CCNC1=O	-3	/	-5	/	0	0	/	/
COc1cccc(-n2cc(CNCc3cn(C)nc3-c3ccccc3F)cn2)c1	-2	1	30*	33	1	0	0	97*
O=C(Nc1cccc2ncccc12)c1cccc(Br)c1	-11	/	-3	5	-1	-2	/	/
Cn1cc(CC(=O)Nc2ccc(Nc3cccnc3)cc2)c2ccccc21	/	/	/	/	1	/	/	/
COc1cccc(C=Nc2ccc3c(c2)CCC3)c1O	-2	1	15*	22	0	-1	-1	-3
CCc1ccc(CN2CCN(c3ncccn3)CC2)cc1	-3	3	8	28	1	-1	/	/
O=C(CN1CCN(c2ccccn2)CC1)Nc1cccc(S(=O)(=O)N2CCCC2)c1	-4	0	19*	20	-1	-1	0	69*
COC(=O)[C@H](C)N(Cc1ccc(Cl)c(Cl)c1)S(=O)(=O)CCN1CCN(c2ccccc2)CC1	-7	/	-1	/	0	1	/	/
Cc1cc(/C=C(\C#N)C(=O)NC2CCCCCC2)c(C)n1C	-14	-1	18*	12	0	-1	0	3
CCOC(=O)c1cnc2cc(C)ccn2c1=O	-7	-1	5	25	3	0	/	/
BrC(=C\c1ccccc1)/C=N/N1CCN(Cc2ccccc2)CC1	-5	2	20*	41	2	-1	-1	-3
CCCC(=O)N1CCCC1(C)C(=O)NCCc1ccccn1 (centres undefined)	-2	/	22*	/	-1	0	0	3
COc1cccc(-c2nc(CN3CCN(C(=O)c4ccco4)CC3)c(C)o2)c1OC	2	/	15*	/	2	0	-1	43*
Cc1ccc(S(=O)(=O)n2cnc3ccccc32)cc1[N+](=O)[O-]	-2	5	8	10	0	0	/	/
COCc1ccc(CN2CCC(n3nccc3NC(=O)C(OC)c3ccccc3)CC2)o1 (centres undefined)	-13	-1	15*	18	0	-1	-1	-1
CC1(C(=O)NCc2ccc(F)c(F)c2)Cc2c(-c3ccccc3)ccnc2O1 (centres undefined)	0	/	-8	/	/	0	/	/
SMILES	bovine MsrA act	AHR act	HTR2A ag	AI-2 QS modul	MsrA inh	Tb MetRS inh	MOR ag counter	HTR2A ag conf
O=C(/C=C/c1cccc([N+](=O)[O-])c1)NCc1ccc2c(c1)OCO2	-2	1	1	-54	0	0	/	/
Cc1ccc(C(=O)NNC(=O)Cn2ccc(C(F)(F)F)n2)o1	-11	1	16*	6	-1	-1	-1	-1
CC(C)C1COC(c2cccn2Cc2ccccc2Cl)=N1 (centres undefined)	-3	-1	-6	13	0	-1	/	/
CN(C)C(=O)c1snnc1-c1ccccc1	-9	4	18*	-3	0	-2	0	-2
C=CCN1C(=O)c2n[nH]c(C(C)C)c2C1c1ccc2c(c1)OCO2 (centres undefined)	/	/	/	/	0	/	/	/
Cc1ccc(Cn2cccc2C2=NC(C)CO2)cc1 (centres undefined)	0	2	14*	12	1	0	0	-6
COc1ccc(CCCNC(=O)C2CCC(=O)N(CC3CCCCC3)C2)cc1 (centres undefined)	-7	0	5	9	1	-1	/	/
O=c1c2ccccc2[nH]c2ccc(O)cc12	0	12	-6	30	-1	1	/	/
O=C(Nc1ccc2nc(-c3cccs3)[nH]c2c1)c1cccs1	-2	-13	-1	9	2	0	/	/
COc1ccc(NC(=O)C2(C)CCN2CCc2ccccc2)cc1OC (centres undefined)	-1	/	-4	/	0	0	/	/
COc1ccccc1N1CCN(C(=O)COc2ccc(S(=O)(=O)NC(C)C)cc2)CC1	0	0	15*	17	0	-1	-1	-2
COC(=O)c1cc2c(c3c4cc(C)ccc4n(S(=O)(=O)c4ccccc4)c13)C(=O)N(Cc1ccc(C(F)(F)F)cc1)C2	/	/	/	/	0	/	/	/
COc1cccc(N(CC(=O)NCCSc2ccccn2)S(=O)(=O)c2ccccc2)c1	-14	2	-7	28	0	0	/	/
Cc1ccc(CNC(=O)c2cc3c(-c4ccc(Cl)cc4)nn(C)c3s2)o1	-6	46	1	20	3	1	/	/
